A selection: hits, their analogues and other compounds. The true share with any hit is near 5.5%.
Cl transport mod: KCC2 cotransporter modulators, thallium flux, primary screen, cell-based, HEK293 KCC2, FluoZin-2 fluorescence, MLSMR | AID 1456, 2008 | 190,000 tested, 2.2% active | Solute carrier family 12 member 5 (Homo sapiens), Q9H2X9 | KCC2 cells, thallium flux FluoZin-2 fluorescence | B-score of Tl+ flux slope (higher = more flux/activation; lower = inhibition) at 10 µM;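 active = thallium flux slope and its plate-corrected score both differing from the plate sample mean at a set confidence after two filtering rounds, in either direction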;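 note: slope of fluorescence scaled to starting intensity during 10 to 20 s after thallium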
Target sequence (Q9H2X9 whole entry, looked up): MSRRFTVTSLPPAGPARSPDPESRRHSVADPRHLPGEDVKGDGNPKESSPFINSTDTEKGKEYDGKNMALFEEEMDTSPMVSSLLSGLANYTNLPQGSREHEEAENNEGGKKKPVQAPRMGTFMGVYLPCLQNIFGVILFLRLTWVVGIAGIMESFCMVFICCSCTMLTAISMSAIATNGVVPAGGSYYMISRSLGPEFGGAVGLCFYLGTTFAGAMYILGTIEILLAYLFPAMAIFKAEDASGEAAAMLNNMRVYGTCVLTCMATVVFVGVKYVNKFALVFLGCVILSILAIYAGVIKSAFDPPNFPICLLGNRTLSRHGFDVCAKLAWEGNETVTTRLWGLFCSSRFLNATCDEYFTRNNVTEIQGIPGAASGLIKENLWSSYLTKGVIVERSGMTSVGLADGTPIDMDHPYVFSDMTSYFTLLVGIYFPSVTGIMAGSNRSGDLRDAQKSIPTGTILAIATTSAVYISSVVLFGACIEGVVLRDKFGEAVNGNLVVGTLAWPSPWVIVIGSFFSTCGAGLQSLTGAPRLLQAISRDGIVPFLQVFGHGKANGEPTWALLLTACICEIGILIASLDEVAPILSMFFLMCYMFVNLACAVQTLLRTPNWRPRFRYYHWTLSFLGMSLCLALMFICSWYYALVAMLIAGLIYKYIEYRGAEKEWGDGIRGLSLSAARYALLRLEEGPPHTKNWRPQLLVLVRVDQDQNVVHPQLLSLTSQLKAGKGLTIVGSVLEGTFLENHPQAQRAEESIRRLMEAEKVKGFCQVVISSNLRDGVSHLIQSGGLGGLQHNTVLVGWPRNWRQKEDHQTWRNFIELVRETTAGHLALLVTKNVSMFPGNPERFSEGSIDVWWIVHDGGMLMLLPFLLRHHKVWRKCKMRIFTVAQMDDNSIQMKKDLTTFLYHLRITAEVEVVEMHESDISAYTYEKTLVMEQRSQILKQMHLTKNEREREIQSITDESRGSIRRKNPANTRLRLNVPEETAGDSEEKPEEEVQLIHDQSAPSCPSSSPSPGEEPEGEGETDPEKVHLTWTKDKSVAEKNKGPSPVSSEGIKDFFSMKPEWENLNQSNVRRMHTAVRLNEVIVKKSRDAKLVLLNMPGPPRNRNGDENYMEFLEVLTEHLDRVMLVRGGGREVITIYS
STAT3 inh: IL-6 driven STAT3 reporter inhibitors, primary screen, U3A cells, luciferase, luminescence, MLSCN library; IL-6 STAT3-luciferase reporter; host cell line lacks STAT1; inhibition, % at 5.5 µM; 190,000 tested, 0.89% active;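 active = inhibition above the mean inhibition across all screened compounds plus 3 SD, cut at about 44% in these data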
HSV replic up: enhancers of HSV replication in host cells, fold increase, host cell viability; HSV replication augmentation in cells; maximum fold increase; 220,000 tested, 0.005% active; in the data active = maximum fold increase above about 1.5; inconclusive = no clear call, values can overlap the other calls; tested in PC3 cells
STAT1 activator: STAT1 signaling activators, primary screen, cell-based, HTS, luciferase reporter; NIH 3T3 STAT1-luciferase reporter, IFN-gamma, luminescence; 100% = IFN-gamma alone, no compound; activation (% of control), % at 5.5 µM; AID 932, 2007; 200,000 tested, 2.6% active;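 active = activation above the screen-wide mean activation plus 3 SD, cut at about 130% in these data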
STAT1 blocker: STAT1 signaling inhibitors, primary screen, cell-based, HTS, luciferase reporter. NIH 3T3 STAT1-luciferase reporter, IFN-gamma, luminescence. inhibition, % at 5.5 µM. 200,000 tested, 0.35% active. AID 920, 2007;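 active = inhibition above a set limit, the mean inhibition across all tested compounds plus 3 SD, cut at about 34% in these data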
STAT3 act: IL-6 driven STAT3 reporter potentiators, primary screen, U3A cells, luciferase, luminescence, MLSCN library | 190,000 tested, 0.91% active | IL-6 STAT3-luciferase reporter; 100% = signal with IL-6 EC80 alone | activation (% of control), % at 5.6 µM;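 active = activation above the screen-wide mean of compound activation plus 3 SD, cut at about 130% in these data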
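Material: STAT3-luciferase reporter U3A cells. Controls: IL-6-treated wells, 100% activation. Read-out: % activation versus median of IL-6-stimulated wells. Probe or stimulus: IL-6 stimulus at 33 ng/mL final. Timing: compound 1 h, then IL-6 6 h at 37 °C. Signal: reporter luminescence signal.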
KCC2 secondary: KCC2 modulators in sodium-free buffer, confirmation, cell-based, HEK293 KCC2, thallium flux, secondary assay; shares compounds with Cl transport mod; FluoZin2 fluorescence; hits give high values; normalised thallium flux (F/F0 slope) at 10 µM; 3,700 tested, 15% active;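 active = thallium flux slope above the same plate's solvent-only control mean plus 3 SD; inconclusive = the two replicate wells disagree; inactive = no significant difference from solvent-only control wells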
KCC2 bumet counter: thallium flux persisting under bumetanide in KCC2 cells, confirmation, counter-screen for KCC2 modulator project, cell-based, HEK293 KCC2, FluoZin2, secondary assay 3. shares compounds with Cl transport mod. HEK293-KCC2 + bumetanide/ouabain; hits give high values. normalized thallium flux at 10 µM. 3,700 tested, 49% active;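 active = thallium entry rate above the same plate's blocked-transporter control wells by more than 3 SD; inconclusive = the two repeat wells disagree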;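 note: raw slope of fluorescence over initial fluorescence between 10 and 20 s after thallium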
KCC2 secondary2: KCC2 modulators without ouabain present, confirmation, cell-based, HEK293 KCC2, thallium flux, FluoZin2, secondary assay 2; shares compounds with Cl transport mod; thallium flux FluoZin2 fluorescence; actives lie on both sides; F/F0 rise rate, 10–20 s post-thallium; normalized thallium flux at 10 µM; 3,700 tested, 23% active; AID 1715, 2009;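 active = thallium flux slope more than 3 SD above or below the plate's solvent-only control mean, mostly below; inconclusive = the two repeat wells disagreed; inactive = no significant shift from solvent-only controls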
HEK counter1: thallium flux modulation in parental HEK cells, confirmation, counter-screen for KCC2 modulator project, cell-based, counterscreen 1; shares compounds with Cl transport mod; HEK293 parental cells, thallium flux FluoZin2, ouabain; baseline-ratio fluorescence slope, 10–20 s after thallium; thallium flux rate (normalised fluorescence) at 10 µM; 3,700 tested, 46% active; AID 1716, 2009;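 active = thallium flux rate significantly above the same plate's solvent-only control wells, beyond their mean plus 3 SD; inconclusive = the two replicate wells gave conflicting results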
KCC2 retest ouab: KCC2 inhibitors and activators, ouabain retest, confirmation, HEK-KCC2 cells. AID 1717, 2009. HEK293-KCC2, thallium flux FluoZin2 fluorescence; bidirectional: low = inhibitor, high = activator. shares compounds with Cl transport mod. raw Tl+ flux slope (below DMSO = inhibition, above = activation) at 10 µM. 3,700 tested, 48% active;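 active = thallium flux slope beyond 3 SD from same-plate DMSO control mean in most replicates, usually higher, sometimes lower; inconclusive = repeat tests gave conflicting results; inactive = no significant difference from controls in most replicates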;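 note: slope of initial-normalized fluorescence between seconds 10 and 20 after thallium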
HEK counter2: native HEK Tl+ uptake effects, second counter-screen – HEK cells, counterscreen 2, counter-screen for KCC2 modulator project, confirmation; shares compounds with Cl transport mod; HEK293 parental, thallium flux FluoZin-2 fluorescence slope; thallium flux slope at 10 µM; 3,700 tested, 33% active; AID 1718, 2009;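 active = thallium flux slope above the same plate's solvent-control mean plus 3 SD in both duplicate wells; inconclusive = duplicate wells that disagreed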;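 note: run without ouabain in cells lacking the KCC2 cotransporter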
A number is an active result; - = inactive; ? = inconclusive; . = not tested or not shown.

SMILES	Cl transport mod	STAT3 inh	HSV replic up	STAT1 activator	STAT1 blocker	STAT3 act	KCC2 secondary	KCC2 bumet counter	KCC2 secondary2	HEK counter1	KCC2 retest ouab	HEK counter2
CC1(c2cccs2)CC(c2cccs2)=C(C#N)C(=O)N1 (centres undefined)	5.19	-	-	-	-	-	-	-	-	0.00595	-	-
COc1ccc(CCN2C(=O)C3C4C=CC(C4)C3C2=O)cc1OC (centres undefined)	.	-	-	-	-	-	.	.	.	.	.	.
CCOC(=O)C1CCN(c2ncnc3c2cnn3-c2ccccc2)CC1	-	-	-	-	-	-	.	.	.	.	.	.
CN(C)CCCN1C(=O)c2oc3ccc(Cl)cc3c(=O)c2C1c1cccnc1 (centres undefined)	3.7	-	-	-	-	-	-	0.015	-	0.0099	?	-
Cn1nc(C(=O)OCc2ccc(F)cc2)c2ccccc2c1=O	-	-	-	-	-	-	.	.	.	.	.	.
CCSc1nnc(-c2cc(Br)ccc2N=Cc2c(C)[nH]n(-c3ccccc3)c2=O)c(=O)[nH]1	4.6	-	-	-	-	-	-	0.014	-	0.013	-	0.012
CC(C)Cn1c(SCC(=O)Nc2cccc(S(N)(=O)=O)c2)nc2ccccc2c1=O	5.7	-	-	-	-	-	-	0.018	-	0.0095	?	0.011
CC(=O)c1ccc(NC(=O)CSc2nnc(Cn3cnc4ccccc43)o2)cc1	-	-	-	-	-	-	.	.	.	.	.	.
COc1ccc(CNC(=S)NC(C)CCc2ccccc2)cc1 (centres undefined)	-4.88	-	-	-	-	-	0.00532	?	?	0.00582	0.0132	-
CC(C)c1ccc(/C=N/NC(=O)c2ccccc2Cl)cc1	-4.4	-	-	139	-	-	-	-	0.024	-	?	-
CCC(C)n1c(SCC(=O)Nc2cc(C(C)(C)C)nn2-c2ccccc2)nc2ccccc2c1=O (centres undefined)	-	-	-	-	-	-	.	.	.	.	.	.
COc1cc(Cl)c(C)cc1NC(=O)CN(C)Cc1cccc(OC)c1OC	-3.57	-	-	-	-	-	-	-	-	0.00614	-	?
O=C1/C(=C/c2ccc(Cl)cc2)NC(=S)N1Cc1cccnc1	5.23	-	-	-	-	-	-	0.00881	-	0.0102	-	-
O=C(NC1CCCCC1)c1sc(=S)n2c1[nH]c(=O)c1ccccc12	8.7	-	-	-	-	-	-	0.033	0.041	0.025	0.035	0.027
CC(C)(C)NC(=O)C(c1ccncc1)N(Cc1ccco1)C(=O)c1ccc(-c2ccccc2)[nH]1 (centres undefined)	-5	-	-	-	-	-	-	-	0.024	-	?	-
COCCn1nnnc1C(CC(C)C)N1CCN(C(=O)c2ccco2)CC1 (centres undefined)	7.5	-	-	-	-	-	-	-	-	-	-	-
COc1cccc(Cn2cnc3c(NS(=O)(=O)c4cc(Cl)ccc4Cl)c(C)c(C)cc32)c1	.	-	-	-	-	-	-	0.0091	-	?	-	?
O=C1CCN(S(=O)(=O)c2ccccc2)N1	-5.6	-	.	-	-	-	-	-	-	-	-	-
C/C(=N/NC(=O)c1cccs1)c1ccco1	4.7	-	-	-	-	-	-	0.015	-	?	?	0.011
CCCc1nnc(NC(=O)c2c(O)c3cccc4c3n(c2=O)CC4)s1	.	.	-	.	.	.	.	.	.	.	.	.
Cc1ccc(/C(O)=C/C(=O)C(=O)NC23CC4CC(CC(C4)C2)C3)cc1	86	.	-	.	.	.	-	0.075	-	?	0.0553	0.0199
CCOc1ccc2nc(SC3CC(=O)N(c4ccccc4)C3=O)sc2c1 (centres undefined)	-	-	-	-	-	-	.	.	.	.	.	.
O=C1NC[C@@H](Cc2cccc3ccccc23)N(CCc2cc(C(F)(F)F)cc(C(F)(F)F)c2)C1=O	-3.9	.	-	.	.	.	-	-	0.025	-	-	-
CCn1c(-c2ccccc2)c(C(=O)CCl)c2ccccc21	-4.3	-	-	-	-	-	-	0.0028	-	0.0049	0.017	0.008
CCN(Cc1ccncc1)C(=O)CCc1nnc(CCc2ccc(OC)cc2)o1	-	-	-	-	-	-	.	.	.	.	.	.
SMILES	Cl transport mod	STAT3 inh	HSV replic up	STAT1 activator	STAT1 blocker	STAT3 act	KCC2 secondary	KCC2 bumet counter	KCC2 secondary2	HEK counter1	KCC2 retest ouab	HEK counter2
Cc1ccc(CNC(=O)Cn2nnc3ccccc3c2=O)cc1	-	-	-	-	-	-	.	.	.	.	.	.
O=C(C1CCN(S(=O)(=O)c2ccccc2F)CC1)N1CCc2ccccc2C1	-	-	-	-	-	-	.	.	.	.	.	.
CCOC(=O)C1=C(CN2CCCCC2)NC(=O)NC1c1cc(C)ccc1C (centres undefined)	.	-	-	-	-	-	-	-	-	-	-	-
COCC1CCCN(C(=O)c2ccc(OC3CCN(Cc4ccccn4)CC3)cc2)C1 (centres undefined)	-	-	-	-	-	-	.	.	.	.	.	.
Cc1cc(C(=O)Nc2nc3ccc(Cl)cc3s2)nn1C	-	.	-	.	.	.	.	.	.	.	.	.
CC(=O)Nc1nnc(-c2c(-c3c(Cl)cccc3Cl)noc2C)o1	-	.	-	.	.	.	.	.	.	.	.	.
COc1ccc(Oc2cccc(Cl)c2CNC(=O)c2ccccc2C(=O)O)cc1	-	.	-	.	.	.	.	.	.	.	.	.
Cc1cc(=O)oc2c(C(=O)/C=C\c3cccs3)c(O)ccc12	-	-	-	-	-	-	.	.	.	.	.	.

Screens: PubChem BioAssay, several laboratories
